# ChEMBL document CHEMBL4382192, “Discovery of a potent dual ALK and EGFR T790M inhibitor” (Eur J Med Chem, 2017)
# What was measured:
# [1] = biological target: Mitogen-activated protein kinase kinase kinase kinase 4 (Homo sapiens) (UniProt O95819); assay: Binding affinity to wild-type human partial length MAP4K4 (M1 to R310 residues) expressed in bacterial expression system assessed as residual binding level at 1 uM by Kinomescan method relative to control
# [2] = biological target: Fibroblast growth factor receptor 2 (Homo sapiens) (UniProt P21802); assay: Binding affinity to wild-type human partial length FGFR2 (D457 to E769 residues) expressed in bacterial expression system assessed as residual binding level at 1 uM by Kinomescan method relative to control
# Sequence of Fibroblast growth factor receptor 2 (Homo sapiens) (P21802 22-821 limits assumed): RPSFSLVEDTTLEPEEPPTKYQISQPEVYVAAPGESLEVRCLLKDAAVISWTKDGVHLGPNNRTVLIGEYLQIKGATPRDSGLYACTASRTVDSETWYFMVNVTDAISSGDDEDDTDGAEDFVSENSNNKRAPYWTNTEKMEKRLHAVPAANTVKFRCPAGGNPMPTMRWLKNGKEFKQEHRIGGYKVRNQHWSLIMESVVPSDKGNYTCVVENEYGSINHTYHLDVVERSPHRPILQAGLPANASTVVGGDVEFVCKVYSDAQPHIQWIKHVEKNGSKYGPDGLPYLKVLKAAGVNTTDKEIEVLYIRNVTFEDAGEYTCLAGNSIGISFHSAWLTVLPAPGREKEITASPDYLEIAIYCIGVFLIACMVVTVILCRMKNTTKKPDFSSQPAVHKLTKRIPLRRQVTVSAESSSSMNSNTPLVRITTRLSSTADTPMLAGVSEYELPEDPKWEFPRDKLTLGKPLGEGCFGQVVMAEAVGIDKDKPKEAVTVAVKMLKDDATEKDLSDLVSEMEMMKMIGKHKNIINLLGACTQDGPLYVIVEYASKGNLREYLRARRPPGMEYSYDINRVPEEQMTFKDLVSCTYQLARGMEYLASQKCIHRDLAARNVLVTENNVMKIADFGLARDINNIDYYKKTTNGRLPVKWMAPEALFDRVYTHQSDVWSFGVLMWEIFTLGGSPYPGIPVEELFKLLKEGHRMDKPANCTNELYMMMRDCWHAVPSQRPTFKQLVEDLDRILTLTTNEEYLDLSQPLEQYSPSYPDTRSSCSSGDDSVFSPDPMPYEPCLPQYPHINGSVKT
# [3] = biological target: Serine/threonine-protein kinase PAK 3 (Homo sapiens) (UniProt O75914); assay: Binding affinity to wild-type human full length PAK3 (M1 to R544 residues) expressed in bacterial expression system assessed as residual binding level at 1 uM by Kinomescan method relative to control
# Sequence of Serine/threonine-protein kinase PAK 3 (Homo sapiens) (O75914 whole entry, looked up, the tested form may be a part): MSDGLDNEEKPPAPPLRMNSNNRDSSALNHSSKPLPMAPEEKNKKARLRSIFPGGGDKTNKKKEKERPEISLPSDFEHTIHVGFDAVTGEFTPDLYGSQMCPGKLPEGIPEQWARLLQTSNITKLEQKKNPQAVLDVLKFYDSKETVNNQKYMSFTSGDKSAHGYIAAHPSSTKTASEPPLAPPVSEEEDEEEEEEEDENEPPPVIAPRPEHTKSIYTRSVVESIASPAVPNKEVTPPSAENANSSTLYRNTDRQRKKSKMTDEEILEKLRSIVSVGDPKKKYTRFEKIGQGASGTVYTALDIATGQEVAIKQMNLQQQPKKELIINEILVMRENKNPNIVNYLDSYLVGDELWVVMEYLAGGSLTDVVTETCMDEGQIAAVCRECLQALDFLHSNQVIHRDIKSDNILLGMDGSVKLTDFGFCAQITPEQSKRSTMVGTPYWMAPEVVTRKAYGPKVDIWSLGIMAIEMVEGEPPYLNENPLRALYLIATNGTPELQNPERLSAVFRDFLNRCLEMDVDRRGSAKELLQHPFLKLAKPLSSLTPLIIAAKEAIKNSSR
# Method in brief: (§1)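 Single-point kinome-wide KINOMEscan binding panel, test compound at 1 μM, run by the provider's standard protocol.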
# [4] = biological target: Calcium/calmodulin-dependent protein kinase type IV (Homo sapiens) (UniProt Q16566); assay: Binding affinity to wild-type human partial length CAMK4 (A22 to A322 residues) expressed in bacterial expression system assessed as residual binding level at 1 uM by Kinomescan method relative to control
# Sequence of Calcium/calmodulin-dependent protein kinase type IV (Homo sapiens) (Q16566 whole entry, the tested form may be a part): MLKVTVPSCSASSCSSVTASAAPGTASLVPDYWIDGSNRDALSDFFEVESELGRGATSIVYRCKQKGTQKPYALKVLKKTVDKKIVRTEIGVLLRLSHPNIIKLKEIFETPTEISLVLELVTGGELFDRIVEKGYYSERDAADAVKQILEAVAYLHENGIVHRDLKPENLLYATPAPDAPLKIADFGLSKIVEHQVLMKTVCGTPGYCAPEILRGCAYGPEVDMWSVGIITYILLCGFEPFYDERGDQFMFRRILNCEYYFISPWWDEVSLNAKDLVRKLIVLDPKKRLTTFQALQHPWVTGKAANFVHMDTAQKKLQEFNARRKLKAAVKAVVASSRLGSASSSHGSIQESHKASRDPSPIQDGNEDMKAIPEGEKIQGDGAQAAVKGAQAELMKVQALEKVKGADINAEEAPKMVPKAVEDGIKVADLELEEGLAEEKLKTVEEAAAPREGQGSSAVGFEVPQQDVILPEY
# [5] = biological target: MAP kinase-interacting serine/threonine-protein kinase 1 (Homo sapiens) (UniProt Q9BUB5); assay: Binding affinity to wild-type human full length MKNK1 (M1 to L424 residues) expressed in mammalian expression system assessed as residual binding level at 1 uM by Kinomescan method relative to control; method in brief: as §1
# [6] = biological target: Cyclin-dependent kinase 2 homolog (Plasmodium falciparum (isolate 3D7)) (UniProt P61075); assay: Binding affinity to wild-type Plasmodium falciparum full length PK5 (M1 to N288 residues) expressed in mammalian expression system assessed as residual binding level at 1 uM by Kinomescan method relative to control
# Sequence of Cyclin-dependent kinase 2 homolog (Plasmodium falciparum (isolate 3D7)) (P61075 whole entry, the tested form may be a part): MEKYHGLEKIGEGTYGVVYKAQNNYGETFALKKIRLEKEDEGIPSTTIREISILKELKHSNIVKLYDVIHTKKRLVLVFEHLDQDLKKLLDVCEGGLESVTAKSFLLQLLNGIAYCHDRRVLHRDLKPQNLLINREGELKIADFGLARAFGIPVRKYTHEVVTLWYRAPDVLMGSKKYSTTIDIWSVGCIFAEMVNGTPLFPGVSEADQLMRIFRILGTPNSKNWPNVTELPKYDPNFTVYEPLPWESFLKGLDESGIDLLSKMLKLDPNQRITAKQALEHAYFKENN
# Method in brief: (§2)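 Kinome-wide selectivity panel run by the KINOMEscan method, with the test compound at a single concentration of 1 μM. Wild-type and mutant kinases were profiled in the same screen.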
# [7] = biological target: Mitogen-activated protein kinase kinase kinase kinase 3 (Homo sapiens) (UniProt Q8IVH8); assay: Binding affinity to wild-type human partial length MAP4K3 (M1 to D301 residues) expressed in bacterial expression system assessed as residual binding level at 1 uM by Kinomescan method relative to control
# [8] = biological target: Tyrosine-protein kinase FRK (Homo sapiens) (UniProt P42685); assay: Binding affinity to wild-type human partial length FRK (A215 to F503 residues) expressed in bacterial expression system assessed as residual binding level at 1 uM by Kinomescan method relative to control
# [9] = biological target: Calcium/calmodulin-dependent protein kinase type II subunit alpha (Homo sapiens) (UniProt Q9UQM7); assay: Binding affinity to wild-type human partial length CAMK2A (M1 to K328 residues) expressed in bacterial expression system assessed as residual binding level at 1 uM by Kinomescan method relative to control
# [10] = biological target: SRSF protein kinase 2 (Homo sapiens) (UniProt P78362); assay: Binding affinity to wild-type human full length SRPK2 (M1 to S686 residues) expressed in bacterial expression system assessed as residual binding level at 1 uM by Kinomescan method relative to control; method in brief: as §1
# [11] = biological target: Insulin-like growth factor 1 receptor (Homo sapiens) (UniProt P08069); assay: Binding affinity to wild-type human partial length IGF1R (L972 to D1294 residues) expressed in bacterial expression system assessed as residual binding level at 1 uM by Kinomescan method relative to control
# [12] = biological target: Mast/stem cell growth factor receptor Kit (Homo sapiens) (UniProt P10721); assay: Binding affinity to wild-type human partial length KIT (I571 to D952 residues) expressed in bacterial expression system assessed as residual binding level at 1 uM by Kinomescan method relative to control
# [13] = biological target: Myotonin-protein kinase (Homo sapiens) (UniProt Q09013); assay: Binding affinity to wild-type human partial length DMPK (V47 to V415 residues) expressed in bacterial expression system assessed as residual binding level at 1 uM by Kinomescan method relative to control
# [14] = biological target: Tyrosine-protein kinase Fes/Fps (Homo sapiens) (UniProt P07332); assay: Binding affinity to wild-type human partial length FES (I527 to R822 residues) expressed in bacterial expression system assessed as residual binding level at 1 uM by Kinomescan method relative to control
# [15] = biological target: Serine/threonine-protein kinase tousled-like 2 (Homo sapiens) (UniProt Q86UE8); assay: Binding affinity to wild-type human partial length TLK2 (E424 to N749 residues) expressed in bacterial expression system assessed as residual binding level at 1 uM by Kinomescan method relative to control
# [16] = biological target: Activin receptor type-2B (Homo sapiens) (UniProt Q13705); assay: Binding affinity to wild-type human ACVR2B (H169 to D504 residues) expressed in bacterial expression system assessed as residual binding level at 1 uM by Kinomescan method relative to control
# [17] = Clearance in mouse at 10 mg/kg, po; format: ADME, organism-based; settings: in vivo
# [18] = biological target: Uncharacterized serine/threonine-protein kinase SBK3 (Homo sapiens) (UniProt P0C264); assay: Binding affinity to wild-type human partial length SgK110 (L22 to R329 residues) expressed in bacterial expression system assessed as residual binding level at 1 uM by Kinomescan method relative to control
# [19] = biological target: Dual specificity mitogen-activated protein kinase kinase 1 (Homo sapiens) (UniProt Q02750); assay: Binding affinity to wild-type human full length MEK1 (M1 to V393 residues) expressed in mammalian expression system assessed as residual binding level at 1 uM by Kinomescan method relative to control; method in brief: as §1
# Sequence of Dual specificity mitogen-activated protein kinase kinase 1 (Homo sapiens) (Q02750 whole entry, the tested form may be a part): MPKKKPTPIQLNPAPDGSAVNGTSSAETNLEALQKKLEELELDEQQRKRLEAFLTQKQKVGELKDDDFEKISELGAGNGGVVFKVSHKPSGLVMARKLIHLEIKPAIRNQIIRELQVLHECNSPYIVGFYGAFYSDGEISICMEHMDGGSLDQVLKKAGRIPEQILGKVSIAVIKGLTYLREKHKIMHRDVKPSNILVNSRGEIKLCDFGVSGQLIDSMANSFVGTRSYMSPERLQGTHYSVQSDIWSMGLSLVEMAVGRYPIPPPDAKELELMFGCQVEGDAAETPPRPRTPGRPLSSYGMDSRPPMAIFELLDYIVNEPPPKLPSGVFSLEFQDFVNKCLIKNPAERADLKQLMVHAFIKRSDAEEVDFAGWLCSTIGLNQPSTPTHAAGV
# [20] = biological target: Calcium/calmodulin-dependent protein kinase type II subunit beta (Homo sapiens) (UniProt Q13554); assay: Binding affinity to wild-type human partial length CAMK2B (M1 to Q380 residues) expressed in bacterial expression system assessed as residual binding level at 1 uM by Kinomescan method relative to control
# Sequence of Calcium/calmodulin-dependent protein kinase type II subunit beta (Homo sapiens) (Q13554 whole entry, the tested form may be a part): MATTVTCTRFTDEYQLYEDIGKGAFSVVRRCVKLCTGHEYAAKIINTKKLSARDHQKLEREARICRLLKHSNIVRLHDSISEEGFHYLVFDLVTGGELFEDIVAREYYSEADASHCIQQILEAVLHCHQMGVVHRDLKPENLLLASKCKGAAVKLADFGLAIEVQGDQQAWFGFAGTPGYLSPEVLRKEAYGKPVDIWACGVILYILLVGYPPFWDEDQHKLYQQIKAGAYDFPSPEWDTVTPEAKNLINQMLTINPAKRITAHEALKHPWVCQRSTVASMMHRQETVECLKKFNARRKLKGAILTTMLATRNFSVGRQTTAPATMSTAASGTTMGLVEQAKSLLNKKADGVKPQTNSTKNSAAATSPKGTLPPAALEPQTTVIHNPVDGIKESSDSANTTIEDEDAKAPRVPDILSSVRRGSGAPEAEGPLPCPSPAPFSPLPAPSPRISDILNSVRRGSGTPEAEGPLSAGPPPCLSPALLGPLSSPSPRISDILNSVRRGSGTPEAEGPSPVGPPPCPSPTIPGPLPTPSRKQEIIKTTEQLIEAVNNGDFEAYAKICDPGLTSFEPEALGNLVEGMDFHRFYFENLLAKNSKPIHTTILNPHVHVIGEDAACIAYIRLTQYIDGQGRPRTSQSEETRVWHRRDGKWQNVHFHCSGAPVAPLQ
# [21] = system: Tyrosine-protein kinase ABL1 (Homo sapiens), P00519 [Q252H]; assay: Binding affinity to human non-phosphorylated ABL1 Q252H mutant (S229 to K512 residues) expressed in mammalian expression system assessed as residual binding level at 1 uM by Kinomescan method relative to control; method in brief: as §2
# [22] = biological target: Mitogen-activated protein kinase 11 (Homo sapiens) (UniProt Q15759); assay: Binding affinity to wild-type human full length p38-beta (M1 to Q364 residues) expressed in bacterial expression system assessed as residual binding level at 1 uM by Kinomescan method relative to control
# [23] = system: ALK tyrosine kinase receptor (Homo sapiens), Q9UM73 [L1196M]; assay: Binding affinity to wild-type human partial length ALK L1196M mutant (I1088 to E1409 residues) expressed in mammalian expression system assessed as residual binding level at 1 uM by Kinomescan method relative to control
# [24] = biological target: SRSF protein kinase 3 (Homo sapiens) (UniProt Q9UPE1); assay: Binding affinity to wild-type human partial length SRPK3 (P41 to P567 residues) expressed in bacterial expression system assessed as residual binding level at 1 uM by Kinomescan method relative to control
# Sequence of SRSF protein kinase 3 (Homo sapiens) (Q9UPE1 whole entry, the tested form may be a part): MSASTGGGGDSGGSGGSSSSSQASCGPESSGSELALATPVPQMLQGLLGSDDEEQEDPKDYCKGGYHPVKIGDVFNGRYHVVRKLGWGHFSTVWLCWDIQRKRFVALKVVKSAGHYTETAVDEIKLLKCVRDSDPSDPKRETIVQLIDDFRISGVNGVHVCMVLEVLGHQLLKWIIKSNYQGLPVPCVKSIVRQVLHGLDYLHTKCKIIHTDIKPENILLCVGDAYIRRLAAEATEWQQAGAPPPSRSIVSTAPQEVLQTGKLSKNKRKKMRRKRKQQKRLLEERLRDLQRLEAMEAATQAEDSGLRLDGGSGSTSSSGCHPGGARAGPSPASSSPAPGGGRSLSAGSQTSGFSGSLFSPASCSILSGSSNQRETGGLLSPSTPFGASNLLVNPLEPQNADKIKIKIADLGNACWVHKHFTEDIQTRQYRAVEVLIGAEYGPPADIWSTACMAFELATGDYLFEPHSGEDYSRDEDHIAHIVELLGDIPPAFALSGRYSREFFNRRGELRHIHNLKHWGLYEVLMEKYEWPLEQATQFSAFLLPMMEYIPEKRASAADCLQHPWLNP
# Sequence of Mitogen-activated protein kinase kinase kinase kinase 4 (Homo sapiens) (O95819 2-1239 limits assumed): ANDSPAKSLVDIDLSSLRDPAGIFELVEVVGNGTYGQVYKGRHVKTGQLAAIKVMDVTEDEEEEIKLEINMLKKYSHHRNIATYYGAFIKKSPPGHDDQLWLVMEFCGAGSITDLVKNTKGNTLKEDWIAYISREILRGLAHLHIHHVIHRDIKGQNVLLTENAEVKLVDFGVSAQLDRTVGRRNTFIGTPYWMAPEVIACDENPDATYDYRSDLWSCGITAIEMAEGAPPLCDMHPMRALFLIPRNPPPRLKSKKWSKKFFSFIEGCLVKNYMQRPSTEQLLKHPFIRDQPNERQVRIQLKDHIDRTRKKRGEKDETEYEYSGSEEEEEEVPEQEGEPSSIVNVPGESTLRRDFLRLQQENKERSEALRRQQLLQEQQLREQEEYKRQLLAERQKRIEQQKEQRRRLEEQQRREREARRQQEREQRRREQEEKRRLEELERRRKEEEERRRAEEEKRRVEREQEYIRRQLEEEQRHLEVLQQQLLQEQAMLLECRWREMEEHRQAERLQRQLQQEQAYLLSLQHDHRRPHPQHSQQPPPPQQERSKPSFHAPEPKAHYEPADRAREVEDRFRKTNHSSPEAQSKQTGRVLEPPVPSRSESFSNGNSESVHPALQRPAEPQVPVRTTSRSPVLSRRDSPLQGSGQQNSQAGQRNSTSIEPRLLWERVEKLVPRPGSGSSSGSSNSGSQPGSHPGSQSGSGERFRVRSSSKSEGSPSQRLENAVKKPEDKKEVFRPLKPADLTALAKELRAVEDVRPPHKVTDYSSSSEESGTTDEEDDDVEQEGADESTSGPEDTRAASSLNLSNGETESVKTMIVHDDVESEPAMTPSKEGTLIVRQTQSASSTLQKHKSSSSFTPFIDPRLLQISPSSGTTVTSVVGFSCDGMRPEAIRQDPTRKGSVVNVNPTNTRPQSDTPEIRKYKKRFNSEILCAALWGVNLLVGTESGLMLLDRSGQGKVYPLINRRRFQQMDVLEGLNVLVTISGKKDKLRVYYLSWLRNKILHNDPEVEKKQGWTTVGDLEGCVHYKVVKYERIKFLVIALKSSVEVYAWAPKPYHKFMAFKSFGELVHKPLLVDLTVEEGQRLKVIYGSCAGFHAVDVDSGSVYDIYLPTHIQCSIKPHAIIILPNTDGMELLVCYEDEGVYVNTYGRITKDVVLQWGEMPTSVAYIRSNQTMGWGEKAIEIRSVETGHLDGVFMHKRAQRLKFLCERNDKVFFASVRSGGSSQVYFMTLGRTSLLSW
compound,measurement,setting,value
C=CC(=O)Nc1cc(Nc2ncc(Cl)c(Nc3ccccc3S(=O)(=O)C(C)C)n2)c(OC)cc1N(C)CCN(C)C,Activity,[1],87%
same,Activity,[2],15%
same,Activity,[3],23%
same,Activity,[4],9.4%
same,Activity,[5],90%
same,Activity,[6],91%
same,Activity,[7],3.3%
same,Activity,[8],5.9%
same,Activity,[9],18%
same,Activity,[10],99%
same,Activity,[11],0.55%
same,Activity,[12],39%
same,Activity,[13],91%
same,Activity,[14],1.4%
same,Activity,[15],93%
same,Activity,[16],96%
same,CL/F,[17],115 mL/min/kg
same,Activity,[18],23%
same,Activity,[19],72%
same,Activity,[20],48%
same,Activity,[21],1.9%
same,Activity,[22],96%
same,Activity,[23],0%
same,Activity,[24],77%
